Test results reported in ChEMBL document CHEMBL1122850, “Synthesis of 6-anilino-2-thiouracils and their inhibition of human placenta iodothyronine deiodinase” (J Med Chem, 1985).

Experiments:
[1] = target: T1, Thyroxine 5-deiodinase (Homo sapiens) (UniProt P55073); experiment: Inhibition of Human Placenta Inner-Ring Iodothyronine 5-deiodinase at the compound concentration of 5 mM
T1 sequence (whole entry): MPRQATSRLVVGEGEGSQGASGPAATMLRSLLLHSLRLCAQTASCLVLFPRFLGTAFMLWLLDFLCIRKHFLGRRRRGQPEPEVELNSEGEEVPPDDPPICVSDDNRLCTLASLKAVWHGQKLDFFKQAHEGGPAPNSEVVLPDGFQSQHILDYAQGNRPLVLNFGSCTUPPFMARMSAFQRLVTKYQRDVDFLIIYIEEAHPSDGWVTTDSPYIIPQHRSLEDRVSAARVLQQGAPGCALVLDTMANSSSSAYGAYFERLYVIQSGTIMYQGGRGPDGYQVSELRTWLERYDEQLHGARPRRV
Outline: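 Human placenta microsomal fraction (225 μg/tube) incubated 60 min at 37 °C with 290 pmol T4 in 0.1 M potassium phosphate–0.01 M EDTA, pH 7.4, with 0.25 mM DTT. Inhibitors at 5 mM, diluted from 30 mM stocks in 0.04 M NaOH. rT3 formed measured by radioimmunoassay. Inhibition relative to uninhibited control, quadruplicate incubations.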

[2] = target: T1, Thyroxine 5-deiodinase (Homo sapiens); experiment: Inhibition of Human placenta inner-ring Iodothyronine 5-deiodinase activity measured as rT3 production in presence of DTT concentrations of 12.5 mM
Outline: (§1)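 Placenta microsomes (225 μg/tube) incubated with 290 pmol T4 in 0.1 M potassium phosphate–0.01 M EDTA (pH 7.4), 60 min, 37 °C. DTT varied over 0.2–100 mM in place of 0.25 mM. Inhibitor present at 5 mM. rT3 production (pmol/tube) measured by radioimmunoassay and compared with control tubes without inhibitor. Quadruplicate incubations.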

[3] = target: T1, Thyroxine 5-deiodinase (Homo sapiens); experiment: Inhibition of Human placenta inner-ring Iodothyronine 5-deiodinase activity measured as rT3 production in presence of DTT concentrations of 0.2 mM; outline: as §1
[4] = target: T1, Thyroxine 5-deiodinase (Homo sapiens); experiment: Inhibition of Human placenta inner-ring Iodothyronine 5-deiodinase activity measured as rT3 production in presence of DTT concentrations of 1.56 mM; outline: as §1
[5] = target: T1, Thyroxine 5-deiodinase (Homo sapiens); experiment: Inhibition of Human placenta inner-ring Iodothyronine 5-deiodinase activity measured as rT3 production in presence of DTT concentrations of 100 mM; outline: as §1

## CCc1ccc(Nc2cc(=O)n(C)c(=S)[nH]2)cc1
[1]
  inhibition: 0%

## CCCCc1ccc(Nc2cc(O)nc(S)n2)cc1
[2]
  rT3 Production: 2.5 pmol/tube
[3]
  rT3 Production: 0.2 pmol/tube
[4]
  rT3 Production: 0.8 pmol/tube
[5]
  rT3 Production: 4.1 pmol/tube
[1]
  inhibition: 96%

## CCc1ccc(Nc2cc(=O)[nH]c(=S)n2C)cc1
[1]
  inhibition: 2%

## CCc1ccc(Nc2cc(O)nc(S)n2)cc1
[1]
  inhibition: 85%

## Cn1c(=S)[nH]c(N)c(Cc2ccccc2)c1=O
[1]
  inhibition: 79%

## Nc1cc(O)nc(S)n1
[1]
  inhibition: 16%

## CCCCc1ccc(Nc2cc(=O)n(C)c(=S)[nH]2)cc1
[1]
  inhibition: 20%

## Oc1cc(Nc2ccccc2)nc(S)n1
[1]
  inhibition: 31%

## CCCc1cc(=O)[nH]c(=S)[nH]1
[2]
  rT3 Production: 43.3 pmol/tube
[3]
  rT3 Production: 2.6 pmol/tube
[4]
  rT3 Production: 13.3 pmol/tube
[5]
  rT3 Production: 104 pmol/tube
[1]
  inhibition: 29%
